This note sets out measurements from ChEMBL document CHEMBL2401724, “Synthesis and structure--activity relationships of N²-alkylated quaternary β-carbolines as novel antitumor agents” (Eur J Med Chem, 2013).

pIC50: −log10 of the molar value.

The first test concerns A-375. The test is described as follows: Cytotoxicity against human A375 cells by MTT assay.
Settings: not given
The format is functional, cell-based. In a few lines: (§1)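 Cell lines were cultured in 96-well microtitre plates at 37 °C in humidified 5% CO₂. Compounds were dissolved in DMSO, at ≤2% (v/v) final in the growth medium. Viability was read by MTT staining, expressed relative to untreated cells.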
Consider `O=[N+]([O-])c1ccc(C[n+]2ccc3c4ccccc4n(CCCc4ccccc4)c3c2)cc1`, for which the pIC50 is 4.91.
In turn, `c1ccc(CCCn2c3ccccc3c3cc[n+](CCc4ccccc4)cc32)cc1` showed a pIC50 of 4.91.
On the same count and under the same terms, the result for `c1ccc(CCCn2c3ccccc3c3cc[n+](CCCc4ccccc4)cc32)cc1` reads 5.49; that for `c1ccc(CCCn2c3ccccc3c3cc[n+](Cc4ccccc4)c(-c4ccccc4)c32)cc1`, 5.23; that for `c1ccc(CCCn2c3ccccc3c3cc[n+](Cc4ccccc4)c(-c4ccsc4)c32)cc1`, 4.55.
With `Cn1c2ccccc2c2cc[n+](Cc3ccccc3)cc21`, the pIC50 is 4.43.
`CCn1c2ccccc2c2cc[n+](Cc3ccccc3)cc21` showed a pIC50 of 4.27.
The compound `CC(C)n1c2ccccc2c2cc[n+](Cc3ccccc3)cc21` gave a pIC50 of 4.61.
Turning to `C=CCn1c2ccccc2c2cc[n+](Cc3ccccc3)cc21`, the pIC50 was 4.95.
`CCCCn1c2ccccc2c2cc[n+](Cc3ccccc3)cc21` showed a pIC50 of 4.71.

The next test relates to SK-OV-3. The test is described as follows: Cytotoxicity against human SKOV3 cells by MTT assay. The format is functional, cell-based.
Settings: not given
In a few lines:
as §1
(In general: Tetrazolium assays rely on reduction of a dye to a coloured formazan, in cell work by metabolically active cells.)
Consider `O=[N+]([O-])c1ccc(C[n+]2ccc3c4ccccc4n(CCCc4ccccc4)c3c2)cc1`, for which the pIC50 is 4.76.
As for `c1ccc(CCCn2c3ccccc3c3cc[n+](CCc4ccccc4)cc32)cc1`, the pIC50 was 5.08.
`c1ccc(CCCn2c3ccccc3c3cc[n+](CCCc4ccccc4)cc32)cc1` showed a pIC50 of 4.97.
On the same count and under the same terms, with `c1ccc(CCCn2c3ccccc3c3cc[n+](Cc4ccccc4)c(-c4ccccc4)c32)cc1` the figure was > 5.70; with `c1ccc(CCCn2c3ccccc3c3cc[n+](Cc4ccccc4)c(-c4ccsc4)c32)cc1`, 4.84; with `Cn1c2ccccc2c2cc[n+](Cc3ccccc3)cc21`, 4.26.
On the same count and under the same terms, with `CCn1c2ccccc2c2cc[n+](Cc3ccccc3)cc21` the figure was 4.56.
Still for that read-out and setting: the result for `CC(C)n1c2ccccc2c2cc[n+](Cc3ccccc3)cc21` reads 5.18; that for `C=CCn1c2ccccc2c2cc[n+](Cc3ccccc3)cc21`, 4.90.
On to `CCCCn1c2ccccc2c2cc[n+](Cc3ccccc3)cc21`, for which the pIC50 is 5.33.

System in another test: not listed separately
The test is described as follows: Cytotoxicity against mouse LLC cells by MTT assay. The test is classed as functional, cell-based. Conditions: Lewis lung carcinoma. The procedure, abridged:
as §1
`O=[N+]([O-])c1ccc(C[n+]2ccc3c4ccccc4n(CCCc4ccccc4)c3c2)cc1` showed a pIC50 of 5.66.
For `c1ccc(CCCn2c3ccccc3c3cc[n+](CCc4ccccc4)cc32)cc1`, the pIC50 was > 5.70.
Same read-out and setting: the result for `c1ccc(CCCn2c3ccccc3c3cc[n+](CCCc4ccccc4)cc32)cc1` reads > 5.70.
Regarding `c1ccc(CCCn2c3ccccc3c3cc[n+](Cc4ccccc4)c(-c4ccccc4)c32)cc1`, the pIC50 was > 5.70.
Regarding `c1ccc(CCCn2c3ccccc3c3cc[n+](Cc4ccccc4)c(-c4ccsc4)c32)cc1`, the pIC50 is 5.51.
As to `Cn1c2ccccc2c2cc[n+](Cc3ccccc3)cc21`, the pIC50 was 5.08.
`CCn1c2ccccc2c2cc[n+](Cc3ccccc3)cc21` had a pIC50 of 5.29.
Turning to `CC(C)n1c2ccccc2c2cc[n+](Cc3ccccc3)cc21`, the pIC50 is > 5.70.
Take `C=CCn1c2ccccc2c2cc[n+](Cc3ccccc3)cc21`: the pIC50 is 5.34.
The same measure, in the same setting: with `CCCCn1c2ccccc2c2cc[n+](Cc3ccccc3)cc21` the figure was > 5.70.

In another test the test system is 769-P. Kind of test: Cytotoxicity against human 769-P cells by MTT assay.
Settings: not given
The format is functional, cell-based. The procedure, abridged: as §1
The compound `O=[N+]([O-])c1ccc(C[n+]2ccc3c4ccccc4n(CCCc4ccccc4)c3c2)cc1` gave a pIC50 of 5.08.
`c1ccc(CCCn2c3ccccc3c3cc[n+](CCc4ccccc4)cc32)cc1` had a pIC50 of 4.85.
On the same count and under the same terms, with `c1ccc(CCCn2c3ccccc3c3cc[n+](CCCc4ccccc4)cc32)cc1` the figure was 5.48; with `c1ccc(CCCn2c3ccccc3c3cc[n+](Cc4ccccc4)c(-c4ccccc4)c32)cc1`, 5.52.
`c1ccc(CCCn2c3ccccc3c3cc[n+](Cc4ccccc4)c(-c4ccsc4)c32)cc1`: the pIC50 was 4.84.
In the case of `Cn1c2ccccc2c2cc[n+](Cc3ccccc3)cc21`, the pIC50 was 4.65.
`CCn1c2ccccc2c2cc[n+](Cc3ccccc3)cc21` had a pIC50 of 4.41.
As to `CC(C)n1c2ccccc2c2cc[n+](Cc3ccccc3)cc21`, the pIC50 was 4.51.
`C=CCn1c2ccccc2c2cc[n+](Cc3ccccc3)cc21` showed a pIC50 of 4.66.
With `CCCCn1c2ccccc2c2cc[n+](Cc3ccccc3)cc21`, the pIC50 is 4.70.

The next test has as its system HepG2. The test is described as follows: Cytotoxicity against human HepG2 cells by MTT assay. The test is classed as functional, cell-based.
Settings: not given
The procedure, abridged: as §1
`O=[N+]([O-])c1ccc(C[n+]2ccc3c4ccccc4n(CCCc4ccccc4)c3c2)cc1` showed a pIC50 of 4.70.
The compound `c1ccc(CCCn2c3ccccc3c3cc[n+](CCc4ccccc4)cc32)cc1` gave a pIC50 of 4.85.
With `c1ccc(CCCn2c3ccccc3c3cc[n+](CCCc4ccccc4)cc32)cc1`, the pIC50 is 5.40.
Turning to `c1ccc(CCCn2c3ccccc3c3cc[n+](Cc4ccccc4)c(-c4ccccc4)c32)cc1`, the pIC50 is 5.32.
In the case of `c1ccc(CCCn2c3ccccc3c3cc[n+](Cc4ccccc4)c(-c4ccsc4)c32)cc1`, the pIC50 was 4.44.
The same measure, in the same setting: the result for `Cn1c2ccccc2c2cc[n+](Cc3ccccc3)cc21` reads < 4.00; that for `CCn1c2ccccc2c2cc[n+](Cc3ccccc3)cc21`, < 4.00; that for `CC(C)n1c2ccccc2c2cc[n+](Cc3ccccc3)cc21`, 4.23.
As for `C=CCn1c2ccccc2c2cc[n+](Cc3ccccc3)cc21`, the negative logarithm of the IC50 (pIC50) was 4.17.
Same read-out and setting: the result for `CCCCn1c2ccccc2c2cc[n+](Cc3ccccc3)cc21` reads 4.54.

System in the next test: not listed separately
Kind of test: Cytotoxicity against human ECA109 cells by MTT assay. The test is classed as functional, cell-based. The conditions noted are these: ECa-109. In a few lines: as §1
For the compound `O=[N+]([O-])c1ccc(C[n+]2ccc3c4ccccc4n(CCCc4ccccc4)c3c2)cc1`, the pIC50 was 5.12.
The compound `c1ccc(CCCn2c3ccccc3c3cc[n+](CCc4ccccc4)cc32)cc1` showed a pIC50 of 5.09.
Still for that read-out and setting: the result for `c1ccc(CCCn2c3ccccc3c3cc[n+](CCCc4ccccc4)cc32)cc1` reads 5.28; that for `c1ccc(CCCn2c3ccccc3c3cc[n+](Cc4ccccc4)c(-c4ccccc4)c32)cc1`, 5.29; that for `c1ccc(CCCn2c3ccccc3c3cc[n+](Cc4ccccc4)c(-c4ccsc4)c32)cc1`, 4.57.
`Cn1c2ccccc2c2cc[n+](Cc3ccccc3)cc21` had a pIC50 of 4.02.
In turn, `CCn1c2ccccc2c2cc[n+](Cc3ccccc3)cc21` had a pIC50 of 4.44.
Consider `CC(C)n1c2ccccc2c2cc[n+](Cc3ccccc3)cc21`, for which the pIC50 is 5.12.
With `C=CCn1c2ccccc2c2cc[n+](Cc3ccccc3)cc21`, the pIC50 was 4.67.
With `CCCCn1c2ccccc2c2cc[n+](Cc3ccccc3)cc21`, the pIC50 is 5.07.

Another test has as its system CWR22R. Kind of test: Cytotoxicity against human 22Rv1 cells by MTT assay. The format is functional, cell-based.
Settings: not given
In a few lines: as §1
`O=[N+]([O-])c1ccc(C[n+]2ccc3c4ccccc4n(CCCc4ccccc4)c3c2)cc1` showed a pIC50 of 5.25.
Compound `c1ccc(CCCn2c3ccccc3c3cc[n+](CCc4ccccc4)cc32)cc1` had a pIC50 of 5.40.
`c1ccc(CCCn2c3ccccc3c3cc[n+](CCCc4ccccc4)cc32)cc1` had a pIC50 of 5.31.
Take `c1ccc(CCCn2c3ccccc3c3cc[n+](Cc4ccccc4)c(-c4ccccc4)c32)cc1`: the pIC50 was 5.43.
On to `c1ccc(CCCn2c3ccccc3c3cc[n+](Cc4ccccc4)c(-c4ccsc4)c32)cc1`, for which the pIC50 is 5.08.
`Cn1c2ccccc2c2cc[n+](Cc3ccccc3)cc21` gave a pIC50 of 5.08.
The same measure, in the same setting: with `CCn1c2ccccc2c2cc[n+](Cc3ccccc3)cc21` the figure was 5.25.
The same measure, in the same setting: the result for `CC(C)n1c2ccccc2c2cc[n+](Cc3ccccc3)cc21` reads 5.44.
For the compound `C=CCn1c2ccccc2c2cc[n+](Cc3ccccc3)cc21`, the pIC50 was > 5.70.
Still for that read-out and setting: with `CCCCn1c2ccccc2c2cc[n+](Cc3ccccc3)cc21` the figure was > 5.70.

In a further test the test system is BGC-823. The test is described as follows: Cytotoxicity against human BGC823 cells by MTT assay. The format is functional, cell-based.
Settings: not given
The procedure, abridged: as §1
In turn, `O=[N+]([O-])c1ccc(C[n+]2ccc3c4ccccc4n(CCCc4ccccc4)c3c2)cc1` showed a pIC50 of 4.40.
Compound `c1ccc(CCCn2c3ccccc3c3cc[n+](CCc4ccccc4)cc32)cc1` had a pIC50 of 4.98.
Compound `c1ccc(CCCn2c3ccccc3c3cc[n+](CCCc4ccccc4)cc32)cc1` showed a pIC50 of 5.03.
The same measure, in the same setting: the result for `c1ccc(CCCn2c3ccccc3c3cc[n+](Cc4ccccc4)c(-c4ccccc4)c32)cc1` reads > 5.70; that for `c1ccc(CCCn2c3ccccc3c3cc[n+](Cc4ccccc4)c(-c4ccsc4)c32)cc1`, 5.40; that for `Cn1c2ccccc2c2cc[n+](Cc3ccccc3)cc21`, 4.88.
The same measure, in the same setting: the result for `CCn1c2ccccc2c2cc[n+](Cc3ccccc3)cc21` reads < 4.00; that for `CC(C)n1c2ccccc2c2cc[n+](Cc3ccccc3)cc21`, 4.21; that for `C=CCn1c2ccccc2c2cc[n+](Cc3ccccc3)cc21`, < 4.00.
Same read-out and setting: with `CCCCn1c2ccccc2c2cc[n+](Cc3ccccc3)cc21` the figure was 4.17.

In another test the test system is MCF7. Kind of test: Cytotoxicity against human MCF7 cells by MTT assay. The test is classed as functional, cell-based.
Settings: not given
The procedure, abridged: as §1
As for `O=[N+]([O-])c1ccc(C[n+]2ccc3c4ccccc4n(CCCc4ccccc4)c3c2)cc1`, the pIC50 is 4.61.
The same measure, in the same setting: with `c1ccc(CCCn2c3ccccc3c3cc[n+](CCc4ccccc4)cc32)cc1` the figure was 4.90; with `c1ccc(CCCn2c3ccccc3c3cc[n+](CCCc4ccccc4)cc32)cc1`, 5.43; with `c1ccc(CCCn2c3ccccc3c3cc[n+](Cc4ccccc4)c(-c4ccccc4)c32)cc1`, 5.43.
For the compound `c1ccc(CCCn2c3ccccc3c3cc[n+](Cc4ccccc4)c(-c4ccsc4)c32)cc1`, the pIC50 is 4.53.
For the compound `Cn1c2ccccc2c2cc[n+](Cc3ccccc3)cc21`, the negative-log IC50 (pIC50) was < 4.00.
In the case of `CCn1c2ccccc2c2cc[n+](Cc3ccccc3)cc21`, the pIC50 is < 4.00.
Same read-out and setting: with `CC(C)n1c2ccccc2c2cc[n+](Cc3ccccc3)cc21` the figure was 4.26.
On the same count and under the same terms, with `C=CCn1c2ccccc2c2cc[n+](Cc3ccccc3)cc21` the figure was 4.14; with `CCCCn1c2ccccc2c2cc[n+](Cc3ccccc3)cc21`, 4.47.

The next test concerns HT-29. Kind of test: Cytotoxicity against human HT-29 cells by MTT assay.
Settings: not given
The format is functional, cell-based. In a few lines:
as §1
On to `O=[N+]([O-])c1ccc(C[n+]2ccc3c4ccccc4n(CCCc4ccccc4)c3c2)cc1`, for which the pIC50 was 4.90.
The compound `c1ccc(CCCn2c3ccccc3c3cc[n+](CCc4ccccc4)cc32)cc1` had a pIC50 of 5.48.
The compound `c1ccc(CCCn2c3ccccc3c3cc[n+](CCCc4ccccc4)cc32)cc1` gave a pIC50 of 5.47.
As to `c1ccc(CCCn2c3ccccc3c3cc[n+](Cc4ccccc4)c(-c4ccccc4)c32)cc1`, the pIC50 was 4.97.
`c1ccc(CCCn2c3ccccc3c3cc[n+](Cc4ccccc4)c(-c4ccsc4)c32)cc1` had a pIC50 of 4.50.
On the same count and under the same terms, the result for `Cn1c2ccccc2c2cc[n+](Cc3ccccc3)cc21` reads 4.23.
The same measure, in the same setting: the result for `CCn1c2ccccc2c2cc[n+](Cc3ccccc3)cc21` reads < 4.00.
In the case of `CC(C)n1c2ccccc2c2cc[n+](Cc3ccccc3)cc21`, the pIC50 was < 4.00.
As to `C=CCn1c2ccccc2c2cc[n+](Cc3ccccc3)cc21`, the pIC50 is < 4.00.
With `CCCCn1c2ccccc2c2cc[n+](Cc3ccccc3)cc21`, the pIC50 is 4.08.

As a reminder, the pIC50 is −log10 of the IC50, conventionally taken in molar units. A higher pIC50 goes with a low IC50.
